Compound activity from PubChem BioAssay.
UPR CHOP act: apoptotic UPR (CHOP) activation | activation, % at 10 µM | hit rate 0.34% among 330,000 | CHO-CHOP luciferase reporter, luminescence; percent of tunicamycin response over DMSO baseline;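 active means at 10 µM dose, activation of 40% or more, normalized to positive control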
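Test system: CHO-CHOP cells, stable luciferase reporter of PERK-eIF2a-CHOP signalling | Quantity: 500 CHO-CHOP cells per well | Buffer or medium: F12 plus 10% serum | Compound dosing: 10 µM single point, 0.5% DMSO | Schedule: 6 h compound treatment, 37 °C | Signal: Luciferase luminescence | Control set: Tunicamycin high control, DMSO low control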
MC4R barr agon: agonists of human melanocortin 4 receptor (MC4R) beta-arrestin | hit rate 0.98% among 360,000 | P32245 | U2OS MC4R beta-arrestin complementation, luminescence; percent of melanotan II response, DMSO zero | activation, % at 8.9 µM;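 active means activation above a per-plate cutoff, the mean activation of sample wells on that plate plus 3 SD, cut at about 8% in these data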
Target sequence (P32245 whole entry, looked up): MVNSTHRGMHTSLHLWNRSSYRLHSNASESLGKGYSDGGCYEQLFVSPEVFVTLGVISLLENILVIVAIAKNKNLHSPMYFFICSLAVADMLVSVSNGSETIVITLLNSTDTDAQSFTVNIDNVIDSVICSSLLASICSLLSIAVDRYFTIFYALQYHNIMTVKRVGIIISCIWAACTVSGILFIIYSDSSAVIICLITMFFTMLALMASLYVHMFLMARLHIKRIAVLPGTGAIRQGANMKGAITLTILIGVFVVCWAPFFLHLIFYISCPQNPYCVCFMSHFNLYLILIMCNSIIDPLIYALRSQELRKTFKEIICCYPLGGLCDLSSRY
UPR XBP1 act: adaptive UPR (XBP1) activation | CHO-XBP1 luciferase reporter, IRE1-XBP1 UPR activation, luminescence; percent of tunicamycin response, DMSO as zero | hit rate 0.33% among 330,000 | activation, % at 20 µM;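 active means versus positive control, 20 µM dose yields 30% or more activation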
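Test system: CHO-XBP1 luciferase reporter cells | Buffer or medium: Serum-containing F12 medium, 10% FBS | Schedule: 6 h compound exposure at 37 °C, 5% CO2 | Detection: Steady-Glo luciferase glow luminescence, 10 min after reagent addition | Read-out basis: Activation, % of tunicamycin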
A1 inh: inhibitors of the anti-apoptotic protein A1, read as caspase activation; MEF A1-2A-BIM cells, Caspase-Glo 3/7 luminescence, 3 h; percent of clofoctol response, vehicle zero; caspase activation, % (concentration not given with the values); hit rate 0.066% among 330,000;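 active means over half of replicate activation scores above 10%, or exactly half above 10 with the replicate mean above 10; inconclusive means replicate mean below 10 yet half the replicates above 10; inactive means over half of replicates below 10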
MC4R antag cAMP: antagonists of human melanocortin 4 receptor (MC4R). P32245. MC4R-expressing cells, MTII-stimulated cAMP, LANCE TR-FRET. inhibition, % at 6.5 µM. hit rate 0.48% among 360,000;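 active means inhibition above its plate's cutoff, the mean of tested wells on that plate plus 3 SD, cut at about 29% in these data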
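System: U2OS-MC4R stable cell line; Technique: Eu-cAMP/anti-cAMP TR-FRET, emission 671 nm; Repeats: single well per compound; Also added: Melanotan II; Dosing: one concentration, 6.5 µM nominal; Schedule: 30-min compound, 1-h challenge, 1-h detection, room temperature.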
XBP1 UPR conf: confirmation of adaptive unfolded protein response (XBP1) activators. shares compounds with UPR XBP1 act. CHO-XBP1 IRE1-XBP1 luciferase reporter, luminescence. activation, % at 20 µM. hit rate 63% among 1,000. AID 485299;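 active means reporter signal at least 30% of the positive control's activation in two or more of four replicate wells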
Hits are given with their value; 0 = inactive; ? = inconclusive; - = no result shown. Most compounds without a hit are left out; they make up all but 2% or so of the library.

SMILES	UPR CHOP act	MC4R barr agon	UPR XBP1 act	A1 inh	MC4R antag cAMP	XBP1 UPR conf
O=C(Cn1c(=O)n(-c2ccccc2)c(=O)c2oc3ccccc3c21)Nc1ccccc1	0	0	0	0	0	-
Cc1cc(N2C(=O)C(=O)/C(=C(/O)c3ccc(F)cc3)C2c2ccc(Cl)cc2)no1 (centres undefined)	0	0	33	0	0	0
Cc1c(NC(=O)CSc2ccc(Cl)cc2)cccc1-c1nc2cc(Cl)ccc2o1	0	0	42.5	0	0	58.8
Cc1ccc(S(=O)(=O)c2cc3c(=O)n4cccc(C)c4nc3n(Cc3ccncc3)c2=N)cc1	0	0	48.8	0	0	0
N#C/C(=C\Nc1ccc2cn[nH]c2c1)c1nc(-c2ccc(Cl)cc2)cs1	0	0	101.1	0	0	72.0
Cc1cc(SCC(=O)c2ccc(O)c(O)c2)n2nc(C)c(-c3ccccc3)c2n1	0	0	101.3	0	0	58.1
O=[N+]([O-])c1cc2cccnc2c2ncccc12	0	0	0	0	0	-
COc1ccc(-c2nc3scc(-c4ccc(OC)c(OC)c4)c3c(=O)o2)cc1	0	0	41	0	0	47
O=C1CCC/C1=c1\s/c(=C/c2cccnc2)c(=O)n1-c1ccccc1	-	0	-	-	0	-
CC(=O)Nc1cc(-c2cccc(CO)c2)cn2c(-c3ccc(F)cc3)cnc12	-	0	-	-	0	-
CC(C)CC(NC(=O)c1ccc(Cl)cc1)C(=O)OCC(=O)c1ccc2c(c1)NC(=O)CO2 (centres undefined)	0	0	49.2	15.0	0	99.0
CCOC(=O)C1=C(C)N=C2SCCC(=O)N2C1c1ccc(C(=O)OC)cc1 (centres undefined)	0	0	0	0	0	-
CCOC(=O)C1(C)CCN1C(=O)c1c(F)cccc1F (centres undefined)	-	0	-	-	0	-
CCOC(=O)c1nnc(-c2ccc(C)cc2)nc1Sc1ccccc1Cl	0	0	33.0	0	0	47.9
CC(NS(=O)(=O)c1cccc(Cl)c1F)[C@H](O)c1ccccc1 (some centres undefined)	-	0	-	-	0	-
C=CCn1c(O)c(C2=c3ccccc3=NC2=O)sc1=Nc1ccc(O)cc1	0	0	34	0	0	32
COC(=O)c1ccc(CSc2nc3ccccc3c(=O)n2-c2ccccc2)o1	0	0	34.7	0	0	0
COc1ccc(NC(=O)c2cc3c(=O)n(C)c4ccccc4c3n2C)cc1Cl	0	0	32.4	0	0	71.8
CCOC(=O)C1=C(C)n2c(s/c(=C/c3cccc([N+](=O)[O-])c3)c2=O)=NC1c1ccc(O)c(OC)c1 (centres undefined)	0	0	45	0	0	86
CCCCCCCCCCn1ccc(=N)cc1	0	0	34.7	0	0	0
O=[N+]([O-])c1ccc(-c2nc(Nc3cccc(O)c3)c3ccccc3n2)cc1	0	0	33.6	0	0	0
COCCCNCC1C(Oc2ccc(Cl)cc2)C(=O)N1c1ccccc1C (centres undefined)	0	0	36.2	0	0	0
C[C@H](CO)N1C[C@H](C)[C@@H](CN(C)Cc2cccc(F)c2)Oc2cc(-c3cccc(C#N)c3)ccc2S1(=O)=O	-	0	-	-	0	-
CCc1noc(C)c1C(=O)Nc1nc(-c2ccc(F)cc2)c(C)s1	0	0	0	?	0	-
COc1ccc(OC)c(C2CC(c3c(-c4ccccc4)c4cc(Cl)ccc4[nH]c3=O)=NN2S(C)(=O)=O)c1 (centres undefined)	0	0	54.5	0	0	0
SMILES	UPR CHOP act	MC4R barr agon	UPR XBP1 act	A1 inh	MC4R antag cAMP	XBP1 UPR conf
CCOc1cc(NC(=S)NCC2CCCO2)c(OCC)cc1NC(=O)c1ccc(OC)cc1 (centres undefined)	0	0	0	0	0	-
COc1ccc(/C=N/NC(=O)c2cc3c(OC)ccc(OC)c3[nH]2)cc1O	0	0	31.9	0	0	0
CC1C(=O)OC2C1CCC1(C)C3(C)C(=O)C=CC213 (centres undefined)	-	0	-	-	0	-
CCCN1CCN(C(=O)c2ccc(CS(=O)c3ccc(Br)cc3)o2)CC1 (centres undefined)	-	0	-	-	0	-
O=C(CN1C(=O)/C(=C/c2ccc(Cl)cc2)SC1=S)NC1C=CS(=O)(=O)C1 (centres undefined)	0	0	44.0	0	0	0
C[C@@H]1C[C@H]2[C@@H]3CCC4=CC(=O)C=C[C@]4(C)[C@@]3(Cl)[C@@H](O)C[C@]2(C)[C@@]1(OC(=O)c1ccco1)C(=O)CCl	0	0	78.6	0	0	58.2
CSc1ccc(Cn2c(C)c(C(=O)NCc3cccs3)sc2=O)cc1	-	0	-	-	0	-
Cc1ccccc1NC(=O)Nc1nnc(Cc2ccc([N+](=O)[O-])cc2)s1	0	0	73	0	0	0
COc1ccc(C2=CCCCCC2)cc1OC	-	0	-	-	0	-
O=C(Nc1ccc(Cl)cc1)Nc1ccccc1Sc1ncc([N+](=O)[O-])s1	0	0	39.7	0	0	31.3
Cc1ccc(NC(=O)c2nc[nH]c2C(=O)NCCCNC(=O)c2[nH]cnc2C(=O)Nc2ccc(C)cc2)cc1	0	0	61.1	0	0	34.2
Cc1cc(NC(=O)CS(=O)c2cn(Cc3cccc(Cl)c3)c3ccccc23)no1 (centres undefined)	-	0	-	-	0	-
Cc1c(C(=O)Nc2nccs2)oc2ccc(Br)cc12	0	0	48	0	0	79
CCCS(=O)(=O)NC(=O)C1(C)CCN(C(=O)Cc2cccc(OC)c2)C1 (centres undefined)	-	0	-	-	0	-
C[C@H]1[C@H](C)CC[C@]2(C(=O)O)CC[C@]3(C)C(=CC[C@@H]4[C@@]5(C)C[C@@H](O)[C@H](O)C(C)(C)[C@@H]5CC[C@]43C)[C@H]12	0	0	103	0	0	124
CN(C)CC/C=C1\c2ccc(F)cc2Sc2cc(F)c(Cl)cc21	0	0	86	0	0	122
COC(=O)CSc1nnc(-c2ccc(S(=O)(=O)N3CCC(C)CC3)cc2)o1	0	0	0	0	0	-
Brc1ccc(-c2nc3c4ccccc4ccn3c2Cc2ccccc2)cc1	-	0	-	-	0	-
CC(=O)c1ccc(NC(=O)COC(=O)CCN2C(=O)c3cccc([N+](=O)[O-])c3C2=O)cc1	0	0	0	0	0	-
CCc1nc2ccc(C(=O)NCc3ccccc3OC)cn2c1N(CC)CCOC	-	0	-	-	0	-
O=C(CNc1ccc(C(F)(F)F)cc1)Nc1cccc(S(=O)(=O)N2CCCCC2)c1	-	0	-	-	0	-
FC(F)(F)c1nc2ccccc2n2c(-c3ccc(Cl)cc3)nnc12	0	0	46.6	0	0	53.7
CC(=O)N1CCN(C(=O)c2cc(S(=O)(=O)Nc3ccc(S(C)(=O)=O)cc3)ccc2Cl)CC1	0	0	0	0	0	-
COc1ccc(-c2cc(CCCC(=O)NCCc3ccc(OC)cc3OC)no2)cc1	0	0	0	0	0	-
